Reference: ChEMBL document CHEMBL3421563, “Potent Irreversible Inhibitors of LasR Quorum Sensing in Pseudomonas aeruginosa” (ACS Med Chem Lett, 2015)
Active and inactive are the calls of the source. The calls are words filed in the database; no cut-off is given here.

Legend:
[1] = biological target: T1, Transcriptional activator protein LasR (Pseudomonas aeruginosa (strain ATCC 15692 / PAO1 / 1C / PRS 101 / LMG12228), UniProt P25084); assay: Agonist activity at Pseudomonas aeruginosa LasR expressed in Escherichia coli BL21 DE3 after 4 to 6 hrs by GFP reporter gene assay
T1 sequence (P25084 whole entry): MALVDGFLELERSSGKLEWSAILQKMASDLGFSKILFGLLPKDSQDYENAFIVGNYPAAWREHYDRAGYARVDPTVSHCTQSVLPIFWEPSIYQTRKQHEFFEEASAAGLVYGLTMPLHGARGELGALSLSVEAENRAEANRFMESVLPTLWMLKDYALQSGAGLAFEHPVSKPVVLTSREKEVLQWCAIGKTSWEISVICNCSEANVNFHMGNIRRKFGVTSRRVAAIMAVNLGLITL

[2] = Antagonist activity at Pseudomonas aeruginosa LasR expressed in Escherichia coli BL21 DE3 after 4 to 6 hrs by GFP reporter gene assay
Procedure, shortened: (§1)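 GFP-based LasR antagonist bioassay. IC50 is the mean of triplicate runs, range as 95% confidence interval. Percent inhibition of GFP is measured at 100 μM relative to Br-HSL positive control, which is set at 100% inhibition.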

[3] = biological target: T2, Transcriptional activator protein LasR (Pseudomonas aeruginosa (strain ATCC 15692 / PAO1 / 1C / PRS 101 / LMG12228)) (UniProt P25084); assay: Antagonist activity at Pseudomonas aeruginosa LasR expressed in Escherichia coli BL21 DE3 at 100 uM after 4 to 6 hrs by GFP reporter gene assay relative to Br-HSL; procedure, shortened: as §1
T2 sequence (whole entry): T1 sequence (P25084 whole entry)

[4] = biological target: T2, Transcriptional activator protein LasR (Pseudomonas aeruginosa (strain ATCC 15692 / PAO1 / 1C / PRS 101 / LMG12228)); assay: Irreversible antagonist activity at Pseudomonas aeruginosa LasR expressed in Escherichia coli BL21 DE3 at 10 to 50 uM after 4 to 6 hrs by GFP reporter gene assay in presence of LasR agonist 3-oxo-C12HSL
Procedure, shortened: (§2)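 Competition format of the GFP LasR bioassay: antagonist held at a fixed concentration while a dose-response curve of native agonist 3-oxo-C12 HSL is run; the maximal activation and the curve are compared.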

Pseudomonas aeruginosa [5] = assay: Effect on growth of Pseudomonas aeruginosa up to 200 uM; type: organism-based; details: in vivo
Procedure, shortened: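 Bacterial growth is monitored by OD600 at concentrations up to 200 μM.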

[6] = biological target: T2, Transcriptional activator protein LasR (Pseudomonas aeruginosa (strain ATCC 15692 / PAO1 / 1C / PRS 101 / LMG12228)); assay: Antagonist activity at LasR in Pseudomonas aeruginosa PAO1 assessed as decrease in pyocyanin level in extracted and acidified cell-free supernatants after 12 hrs
Procedure, shortened: (§3)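 Cell-free culture supernatants undergo a pyocyanin-selective extraction and acidification, then absorbance is read at 520 nm.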

Pseudomonas aeruginosa [7] = assay: Effect on growth of Pseudomonas aeruginosa PAO1 at 12.5 to 25 uM; type: organism-based; details: in vivo
Procedure, shortened: (§4)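 Growth of PAO1 and PA14 in the pyocyanin cultures is followed by cell density at A600.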

[8] = biological target: T2, Transcriptional activator protein LasR (Pseudomonas aeruginosa (strain ATCC 15692 / PAO1 / 1C / PRS 101 / LMG12228)); assay: Antagonist activity at LasR in Pseudomonas aeruginosa PA14 assessed as inhibition of static biofilm thickness grown in rich media after 36 hrs by SYTO-9 nucleic acid staining-based confocal microscopic analysis
Procedure, shortened: (§5)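 PA14 biofilms grown 36 h in Luria broth, stained with SYTO-9 and imaged by confocal fluorescence microscopy. Biomass and thickness are computed from the images. Images are taken in duplicate and imaging is repeated three times.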

[9] = biological target: T2, Transcriptional activator protein LasR (Pseudomonas aeruginosa (strain ATCC 15692 / PAO1 / 1C / PRS 101 / LMG12228)); assay: Antagonist activity at LasR in Pseudomonas aeruginosa PA14 assessed as decrease in pyocyanin level in cell-free supernatants after 12 hrs
Procedure, shortened: (§6)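 Cell-free supernatants from PAO1 or PA14 cultures. Pyocyanin is read directly as absorbance at 695 nm, in triplicate. Cell density is read at A600 in parallel.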

[10] = biological target: T2, Transcriptional activator protein LasR (Pseudomonas aeruginosa (strain ATCC 15692 / PAO1 / 1C / PRS 101 / LMG12228)); assay: Antagonist activity at LasR in Pseudomonas aeruginosa PA14 assessed as inhibition of static biofilm formation after 48 hrs by crystal violet staining
Procedure, shortened: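 Static PA14 cultures; 48 h biofilms quantified by crystal violet staining, absorbance at 550 nm.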

[11] = biological target: T2, Transcriptional activator protein LasR (Pseudomonas aeruginosa (strain ATCC 15692 / PAO1 / 1C / PRS 101 / LMG12228)); assay: Antagonist activity at LasR in Pseudomonas aeruginosa PAO1 assessed as decrease in pyocyanin level in cell-free supernatants after 12 hrs; procedure, shortened: as §6
Pseudomonas aeruginosa [12] = assay: Effect on growth of Pseudomonas aeruginosa PA14 at 12.5 to 25 uM; procedure, shortened: as §4
[13] = biological target: T2, Transcriptional activator protein LasR (Pseudomonas aeruginosa (strain ATCC 15692 / PAO1 / 1C / PRS 101 / LMG12228)); assay: Antagonist activity at LasR in Pseudomonas aeruginosa PA14 assessed as inhibition of static biofilm thickness grown in rich media at 12.5 to 25 uM after 36 hrs SYTO-9 nucleic acid staining-based confocal microscopic analysis
[14] = biological target: T2, Transcriptional activator protein LasR (Pseudomonas aeruginosa (strain ATCC 15692 / PAO1 / 1C / PRS 101 / LMG12228)); assay: Antagonist activity at LasR in Pseudomonas aeruginosa PA14 assessed as inhibition of overall static biofilm morphology grown in rich media at 12.5 to 25 uM after 36 hrs SYTO-9 nucleic acid staining-based confocal microscopic analysis
[15] = biological target: T2, Transcriptional activator protein LasR (Pseudomonas aeruginosa (strain ATCC 15692 / PAO1 / 1C / PRS 101 / LMG12228)); assay: Antagonist activity at LasR in Pseudomonas aeruginosa PA14 assessed as inhibition of static biofilm biomass grown in rich media at 12.5 to 25 uM after 36 hrs SYTO-9 nucleic acid staining-based confocal microscopic analysis
[16] = biological target: T2, Transcriptional activator protein LasR (Pseudomonas aeruginosa (strain ATCC 15692 / PAO1 / 1C / PRS 101 / LMG12228)); assay: Irreversible antagonist activity at Pseudomonas aeruginosa LasR expressed in Escherichia coli BL21 DE3 at 10 to 100 uM after 4 to 6 hrs by GFP reporter gene assay in presence of LasR agonist 3-oxo-C12HSL; procedure, shortened: as §2
[17] = biological target: T2, Transcriptional activator protein LasR (Pseudomonas aeruginosa (strain ATCC 15692 / PAO1 / 1C / PRS 101 / LMG12228)); assay: Antagonist activity at LasR in Pseudomonas aeruginosa PA14 assessed as inhibition of overall static biofilm biomass grown in rich media after 36 hrs SYTO-9 nucleic acid staining-based confocal microscopic analysis; procedure, shortened: as §5
[18] = biological target: T2, Transcriptional activator protein LasR (Pseudomonas aeruginosa (strain ATCC 15692 / PAO1 / 1C / PRS 101 / LMG12228)); assay: Antagonist activity at LasR in Pseudomonas aeruginosa PA14 assessed as decrease in pyocyanin level in extracted and acidified cell-free supernatants after 12 hrs; procedure, shortened: as §3
[19] = biological target: T1, Transcriptional activator protein LasR; assay: Agonist activity at Pseudomonas aeruginosa LasR
[20] = biological target: T2, Transcriptional activator protein LasR (Pseudomonas aeruginosa (strain ATCC 15692 / PAO1 / 1C / PRS 101 / LMG12228)); assay: Non-competitive antagonist activity at Pseudomonas aeruginosa LasR expressed in Escherichia coli BL21 DE3 at 40 to 80 uM after 4 to 6 hrs by GFP reporter gene assay in presence of LasR agonist 3-oxo-C12HSL; procedure, shortened: as §2

SMILES	IC50 [2] [µM]	inhibition [3] [%]	other results
O=C(Cc1cc(Br)cc(Br)c1OC(=O)CCN1C(=O)CCC1=O)Nc1ccccc1[N+](=O)[O-]	> 100		EC50 [1]: 0.0036 µM
O=C(Cc1cc(Br)cc(Br)c1OC(=O)CCN1C(=O)C=CC1=O)Nc1ccccc1[N+](=O)[O-]	3.6	98	inhibition [4]: Active
O=C(CCl)NCC(=O)Oc1c(Br)cc(Br)cc1CC(=O)Nc1ccccc1[N+](=O)[O-]	73.8	91	
O=C(Cc1cc(Br)cc(Br)c1OC(=O)CCCN=C=S)Nc1ccccc1[N+](=O)[O-]	148	69	Activity (Pseudomonas aeruginosa [5]): Non-toxic
O=C(Cc1cc(Br)cc(Br)c1OC(=O)CCCN1C(=O)C=CC1=O)Nc1ccccc1[N+](=O)[O-]	78.1	30	
O=C(CCN1C(=O)C=CC1=O)Oc1c(Br)cc(Br)cc1CNC(=O)c1ccccc1[N+](=O)[O-]	51.9	32	
O=C(Cc1cc(Br)cc(Br)c1OCCCN=C=S)Nc1ccccc1[N+](=O)[O-]	> 200	55	Activity (Pseudomonas aeruginosa [5]): Non-toxic
O=C(CCCN=C=S)Oc1c(Br)cc(Br)cc1CNC(=O)c1ccccc1[N+](=O)[O-]	> 200	26	Activity (Pseudomonas aeruginosa [5]): Non-toxic
O=C(Cc1cc(Br)cc(Br)c1OC(=O)CN1C(=O)C=CC1=O)Nc1ccccc1[N+](=O)[O-]	86.8	56	
O=C(CCCN1C(=O)C=CC1=O)Oc1c(Br)cc(Br)cc1CNC(=O)c1ccccc1[N+](=O)[O-]	1.5	101	inhibition [6]: Dose-dependent effect; Activity (Pseudomonas aeruginosa [7]): Non-toxic; inhibition [8]: Dose-dependent effect; inhibition [9]: Dose-dependent effect; inhibition [10]: Dose-dependent effect; inhibition [11]: Dose-dependent effect; Activity (Pseudomonas aeruginosa [12]): Non-toxic; inhibition [13]: Active; inhibition [14]: Active; inhibition [15]: Active; inhibition [16]: Active; inhibition [17]: Dose-dependent effect; inhibition [18]: Dose-dependent effect
O=C(Oc1c(Br)cc(Br)cc1CNC(=O)c1ccccc1[N+](=O)[O-])c1ccccc1Cl			EC50 [19]: 0.028 µM
O=C(CCCN1C(=O)CCC1=O)Oc1c(Br)cc(Br)cc1CNC(=O)c1ccccc1[N+](=O)[O-]	> 100		EC50 [1]: 0.119 µM
O=C(CCl)NCCC(=O)Oc1c(Br)cc(Br)cc1CC(=O)Nc1ccccc1[N+](=O)[O-]	99.5	79	
O=C(Cc1cc(Br)cc(Br)c1OCCCCN=C=S)Nc1ccccc1[N+](=O)[O-]	145	61	inhibition [20]: Active; Activity (Pseudomonas aeruginosa [5]): Non-toxic
O=C(Cc1ccc(Br)cc1)N[C@H]1CCOC1=O	16.4		
